Laboratory results published in ChEMBL document CHEMBL1157184, “Hymenoic acid, a novel specific inhibitor of human DNA polymerase lambda from a fungus of Hymenochaetaceae sp” (Bioorg Med Chem, 2008).
Calls of active or inactive are those of the source. The rule behind the calls is not given here.

Columns and labels:
[1] = biological target: T1, DNA polymerase eta (Homo sapiens) (UniProt Q9Y253); test: Inhibition of human DNA polymerase eta at 200 uM
T1 sequence (whole entry): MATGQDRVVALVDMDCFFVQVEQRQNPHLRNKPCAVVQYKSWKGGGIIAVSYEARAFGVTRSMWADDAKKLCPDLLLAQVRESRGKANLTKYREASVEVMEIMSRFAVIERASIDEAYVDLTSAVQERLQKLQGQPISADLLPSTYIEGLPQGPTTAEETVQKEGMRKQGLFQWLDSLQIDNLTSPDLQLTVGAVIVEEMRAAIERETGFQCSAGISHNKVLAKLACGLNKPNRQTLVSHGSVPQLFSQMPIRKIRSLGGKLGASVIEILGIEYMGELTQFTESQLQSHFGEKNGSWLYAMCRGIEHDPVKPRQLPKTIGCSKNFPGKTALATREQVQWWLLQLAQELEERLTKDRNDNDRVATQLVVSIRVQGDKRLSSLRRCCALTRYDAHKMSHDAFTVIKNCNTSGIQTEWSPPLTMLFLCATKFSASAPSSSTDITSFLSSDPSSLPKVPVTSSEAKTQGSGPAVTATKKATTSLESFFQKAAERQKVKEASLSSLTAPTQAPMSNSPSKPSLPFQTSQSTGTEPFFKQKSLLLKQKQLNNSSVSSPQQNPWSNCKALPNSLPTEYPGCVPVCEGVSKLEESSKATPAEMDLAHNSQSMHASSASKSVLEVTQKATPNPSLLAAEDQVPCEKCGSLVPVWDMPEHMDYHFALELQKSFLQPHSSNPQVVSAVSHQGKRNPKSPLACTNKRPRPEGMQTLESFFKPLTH
In short: (§1)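 Compound dissolved in DMSO and sonicated 30 s, then held with each polymerase (final 0.05 U) in 50 mM Tris-HCl pH 7.5, 1 mM DTT, 50% glycerol, 0.1 mM EDTA at 0 °C for 10 min. Reaction with poly(dA)/oligo(dT)12-18 and dTTP ran 60 min at 37 °C (Taq at 74 °C). Activity relative to no-compound control; means ± SEM, four independent experiments.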

[2] = species: Homo sapiens; test: Inhibition of human DNA polymerase gamma at 200 uM; in short: as §1
[3] = biological target: T2, DNA polymerase kappa (Homo sapiens) (UniProt Q9UBT6); test: Inhibition of human DNA polymerase kappa at 200 uM; in short: as §1
T2 sequence (whole entry): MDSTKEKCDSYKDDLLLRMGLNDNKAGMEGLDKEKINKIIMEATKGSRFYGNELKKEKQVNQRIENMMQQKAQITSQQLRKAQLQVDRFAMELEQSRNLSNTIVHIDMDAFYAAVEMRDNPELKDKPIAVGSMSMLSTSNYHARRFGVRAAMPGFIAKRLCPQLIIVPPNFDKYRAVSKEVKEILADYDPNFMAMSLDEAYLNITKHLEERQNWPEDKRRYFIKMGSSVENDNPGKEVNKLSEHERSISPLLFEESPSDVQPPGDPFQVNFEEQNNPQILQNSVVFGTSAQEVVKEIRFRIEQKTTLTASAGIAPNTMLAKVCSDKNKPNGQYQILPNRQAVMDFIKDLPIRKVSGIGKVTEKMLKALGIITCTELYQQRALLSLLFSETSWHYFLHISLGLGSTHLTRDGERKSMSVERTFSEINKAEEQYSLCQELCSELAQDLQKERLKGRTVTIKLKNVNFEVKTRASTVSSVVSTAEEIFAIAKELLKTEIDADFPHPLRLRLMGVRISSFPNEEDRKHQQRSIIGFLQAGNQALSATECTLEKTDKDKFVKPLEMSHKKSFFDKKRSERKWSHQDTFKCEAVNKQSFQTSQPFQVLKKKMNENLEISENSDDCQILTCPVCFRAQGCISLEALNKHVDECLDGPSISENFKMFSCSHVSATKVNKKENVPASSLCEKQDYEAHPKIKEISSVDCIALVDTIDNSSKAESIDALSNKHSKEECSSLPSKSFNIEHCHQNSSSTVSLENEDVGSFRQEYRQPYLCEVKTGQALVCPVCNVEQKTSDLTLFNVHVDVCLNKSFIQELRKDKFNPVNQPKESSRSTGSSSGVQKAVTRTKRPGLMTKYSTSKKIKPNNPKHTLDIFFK

Activity [1]: inactive
Activity [2]: inactive
Activity [3]: inactive
Structure (SMILES): C/C(=C\CC[C@H](C)C(=O)O)[C@H]1CC[C@H](C(=O)O)CC1
